# Screening data from PubChem BioAssay.
# SENP7 inh – SENP7 protease inhibition | Q9BQF6 | AID 434973 | 1.5% of 330,000 active | recombinant SENP7, Z-RLRGG-aminoluciferin luminescence, 40 min | inhibition, % at 5 µM;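 active = inhibition above about 50% at the single test dose, limit read from the data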;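 also: plate controls were DMSO with enzyme for no effect and no enzyme buffer wells for full effect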
# SENP6 block – SENP6 protease inhibition. Q9GZR1. Recombinant SENP6 catalytic domain, aminoluciferin luminescence. inhibition, % at 10 µM. 1.8% of 330,000 active;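 active = inhibition above about 50% at the single tested dose, limit read from the data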;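 also: plate controls were DMSO wells with enzyme for no effect and DMSO wells lacking enzyme for full effect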
# Target sequence (Q9GZR1 628-1112 limits assumed): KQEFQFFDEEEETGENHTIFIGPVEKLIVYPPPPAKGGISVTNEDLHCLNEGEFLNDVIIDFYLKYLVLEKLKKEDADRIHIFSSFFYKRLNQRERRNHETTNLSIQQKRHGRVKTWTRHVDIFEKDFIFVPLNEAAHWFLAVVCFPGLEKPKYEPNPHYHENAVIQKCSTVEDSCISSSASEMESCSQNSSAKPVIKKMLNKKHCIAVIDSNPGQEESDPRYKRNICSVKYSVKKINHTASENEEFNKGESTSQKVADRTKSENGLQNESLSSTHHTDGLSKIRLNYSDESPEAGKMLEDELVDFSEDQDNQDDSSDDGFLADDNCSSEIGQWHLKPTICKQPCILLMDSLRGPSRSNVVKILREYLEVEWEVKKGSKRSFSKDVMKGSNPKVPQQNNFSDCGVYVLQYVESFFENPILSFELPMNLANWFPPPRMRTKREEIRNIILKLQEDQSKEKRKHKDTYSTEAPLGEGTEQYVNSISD
# SENP8 block-1 – inhibitors of human SENP8 protease; Q96LD8; recombinant SENP8, Nedd8 substrate fluorescence; inhibition, % at 20 µM; 0.64% of 360,000 active; AID 602440; in the data active = inhibition mostly above about 40%, no sharp cut-off; inactive = mostly below about 27%
# SENP1 FRET inh – inhibitors of human SENP1 SUMO protease catalytic domain; recombinant SENP1 catalytic domain, CyPet-SUMO1-YPet FRET cleavage; inhibition, % at 10 µM; 0.21% of 360,000 active;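 active = inhibition at least 30% at 10 µM, raw YFP signal under a set limit, fluorescence ratio 0.5 to 1.5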;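 also: 0% = enzyme with DMSO and 100% = no enzyme wells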
# Target sequence (Q9P0U3 419-644 limits assumed): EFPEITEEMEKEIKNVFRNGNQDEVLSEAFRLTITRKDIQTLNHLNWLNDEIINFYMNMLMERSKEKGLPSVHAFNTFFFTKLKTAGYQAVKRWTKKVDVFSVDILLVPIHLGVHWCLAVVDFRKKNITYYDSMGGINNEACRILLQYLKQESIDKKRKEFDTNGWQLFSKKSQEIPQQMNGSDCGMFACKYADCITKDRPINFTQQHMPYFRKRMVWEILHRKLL
#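 Test system: hSENP1 catalytic domain, recombinant; Amount: 20 pM final SENP1 enzyme; Medium: Tris pH 8 buffer plus EDTA, NaCl, BME, BSA, NP40, catalase; Schedule: 50 min enzyme reaction, room temperature, light-protected; Technique: FRET fluorescence in CFP and YFP emission channels; Controls: no-enzyme wells low, DMSO-plus-enzyme wells high control.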
# SENP8 block-2 – SENP8 protease inhibition | Q96LD8 | inhibition, % at 10 µM | purified SENP8, Z-RLRGG-aminoluciferin cleavage, luminescence | 1.2% of 330,000 active; in the data active = inhibition above about 50%
# Platelet DG rel – modulates dense granule release in human platelets; human platelet-rich plasma, SFLLRN dense granule ATP release, luminescence; inhibition, %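 (compounds screened at 7.5 µM in platelet-rich plasma)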; 0.22% of 300,000 active;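 active = mean replicate score, as percent of positive control, at or above 50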
# SENP8 confirm – confirmation of human SENP8 protease inhibitors | Recombinant SENP8, Z-RLRGG-aminoluciferin luminescence, 60 min | 40% of 6,200 active | shares compounds with SENP7 inh | AID 488912 | inhibition, % at 12.5 µM;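 active = mean inhibition across replicates above about 50%, limit read from the data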
# SENP6 confirm – human SENP6 inhibition, confirmed; inhibition, % at 12.5 µM; shares compounds with SENP7 inh; AID 488915; 58% of 6,200 active; recombinant SENP6, Z-RLRGG-aminoluciferin luminescence
# SENP7 conf – human SENP7 inhibition, confirmed. shares compounds with SENP7 inh. recombinant SENP7, Z-RLRGG-aminoluciferin luminescence, 40 min. inhibition, % at 12.5 µM. 69% of 6,200 active
# Casp3 select – inhibits human caspase-3 in SENP selectivity test; shares compounds with SENP7 inh; purified caspase-3, Z-DEVD-aminoluciferin luminescence, 60 min; inhibition, % at 12.5 µM; 60% of 6,200 active; AID 488918;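 active = mean inhibition above about 50%, limit read from the data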;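 also: plate controls were enzyme with DMSO for no effect and wells without caspase-3 for full effect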
# SENP luc ctr – luminescence interference (SENP counter-screen); shares compounds with SENP7 inh; Pre-incubated SENP8/Z-RLRGG-aminoluciferin, luciferase luminescence interference; inhibition, % at 12.5 µM; 39% of 6,200 active;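 active = mean inhibition above about 50% when retested at one dose, limit read from the data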;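 also: plate controls were DMSO wells with completed reaction for no effect and substrate without enzyme for full effect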
# Starred values were filed as active, the others as inactive; nt = not tested or not shown. Shown are actives, neighbours in structure and some others; about 2.6% of the full set was active somewhere.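 The calls were made as follows, unless noted: active = mean inhibition above about 50% in the one-dose retest (limit read from the data); inactive = the rest.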
SMILES,SENP7 inh,SENP6 block,SENP8 block-1,SENP1 FRET inh,SENP8 block-2,Platelet DG rel,SENP8 confirm,SENP6 confirm,SENP7 conf,Casp3 select,SENP luc ctr
COc1ccc2nc(NC(C)=O)sc2c1,30.9,-4.8,27.6,1.9,5.1,-2.4,nt,nt,nt,nt,nt
Cn1ccsc1=NC(=O)c1ccc(Cl)cc1,25.6,-19.4,-53.0,1.9,-0.5,0.1,nt,nt,nt,nt,nt
CCN(CC)c1ccc(NC(=O)Cn2cc3c(n2)CCC(C)C3)c(C)c1 (stereo not given),4.5,-8.6,11.8,-0.2,-1.8,8.6,nt,nt,nt,nt,nt
O=C(CNC1C(=O)Nc2ccccc21)Sc1ccccc1 (stereo not given),-7.9,-1.8,21.2,-0.5,-1.6,-1.8,nt,nt,nt,nt,nt
COCCN(C(=O)CSc1nnc(-c2ccccc2F)o1)c1c(N)n(CC(C)C)c(=O)[nH]c1=O,-3.0,2.9,8.2,-0.9,4.9,-2.4,nt,nt,nt,nt,nt
O=C1C2C3C=CC(C3)C2C(=O)N1c1ccc2c(c1)CCC2 (stereo not given),4.2,-3.0,6.7,1.1,0.5,-0.2,nt,nt,nt,nt,nt
C(=N\Nc1nc2ccccc2s1)/c1ccco1,89.9*,92.9*,-8.9,-8.9,82.9*,12.7,81.9*,81.6*,96.8*,82.6*,71.9*
Cc1csc2nc(CSc3ccc(Cl)cc3)cn12,53.4*,79.7*,11.2,-2.7,46.0,8.4,77.5*,76.7*,91.7*,67.3*,72.1*
O=C(CSc1nnc(-c2ccco2)c(-c2ccco2)n1)Nc1ccccc1,7.3,1.3,35.8,2.6,8.8,-3.4,nt,nt,nt,nt,nt
COc1ccc(NC(=O)c2cc(S(=O)(=O)N3CCOCC3)cn2C)cc1Cl,-9.9,0.4,9.8,-0.3,-1.6,2.5,nt,nt,nt,nt,nt
CN(C)S(=O)(=O)c1cc(NC(=O)COC(=O)C2CSC3(C)CCC(=O)N23)ccc1Cl (stereo not given),-6.8,-23.8,10.7,2.9,-11.2,5.8,nt,nt,nt,nt,nt
Brc1cccc(-c2nc(-c3ccncc3)no2)c1,71.5*,70.4*,4.6,-0.4,49.9,7.4,26.9,54.1*,63.7*,59.3*,26.1
Cc1ccc(S(=O)(=O)N2CCOCC2)cc1NC(=O)CSc1ncccn1,-2.1,-0.7,5.7,0.9,5.1,-0.1,nt,nt,nt,nt,nt
NC(=O)N=Nc1c(O)[nH]c2ccc([N+](=O)[O-])cc12,4.5,-11.7,20.3,0.7,0.3,23.3,nt,nt,nt,nt,nt
CC(C)(C)c1ccc(C(=O)Nc2ccccc2Cl)cc1,75.6*,80.4*,11.3,1.6,70.0*,-1.0,1.1,76.1*,94.2*,60.1*,61.4*
CC(=O)N(C)c1ccc(N=Nc2c(C)[nH]n(C(N)=S)c2=O)cc1,84.7*,77.5*,17.6,1.2,78.2*,7.3,86.4*,86.9*,98.5*,95.9*,90.4*
N/C(=N\OC(=O)c1ccc2c(c1)OCO2)c1ccncc1,60.5*,68.1*,10.5,6.7,43.1,20.3,53.0*,48.1,76.0*,82.3*,59.5*
CCCc1nnc(NC(=O)CC(=O)Nc2ccccc2C(=O)O)s1,38.4,60.8*,-0.3,1.4,42.9,-31.3,65.4*,60.9*,83.6*,87.1*,59.6*
Cc1ccc(O)c(-c2cc(-c3cccc(F)c3)n[nH]2)c1,16.0,-10.1,3.8,-1.8,5.5,-0.7,nt,nt,nt,nt,nt
CC(C)(C)NS(=O)(=O)c1cccc2nsnc12,-3.4,1.6,nt,nt,-8.5,-3.2,nt,nt,nt,nt,nt
c1ccc(Oc2cc(-n3cccn3)ncn2)cc1,45.8,54.2*,4.7,0.0,40.5,9.7,2.7,33.0,74.6*,68.0*,14.2
COc1ccccc1C(=O)Nc1cc2cc(Cl)ccc2oc1=O,-11.9,-11.2,-304.1,0.6,-8.5,-5.7,nt,nt,nt,nt,nt
COc1ccc(S(=O)(=O)N2CCC(C(=O)N3CCN(C)CC3)CC2)cc1Cl,-15.0,-17.5,2.2,-0.8,-13.4,-4.1,nt,nt,nt,nt,nt
CC(=O)c1c(C)[nH]c(C(=O)OCC(=O)N2CCCC2=O)c1C,6.5,6.1,13.3,0.7,11.8,nt,nt,nt,nt,nt,nt
Nc1c(C(=O)NCc2ccco2)c2nc3ccccc3nc2n1CCc1ccccc1F,34.0,51.1*,-300.1,-26.9,40.2,1.6,2.4,5.7,-8.9,1.5,-2.4
SMILES,SENP7 inh,SENP6 block,SENP8 block-1,SENP1 FRET inh,SENP8 block-2,Platelet DG rel,SENP8 confirm,SENP6 confirm,SENP7 conf,Casp3 select,SENP luc ctr
COc1cc(/C=C/[N+](=O)[O-])ccc1OCc1cccc(C(=O)O)c1,23.7,51.5*,nt,nt,25.1,-0.1,57.1*,31.7,48.7,16.0,64.5*
Cc1cccc(/C=N/NC(=O)c2ccc3c(c2)OCCO3)c1O,96.5*,93.7*,10.8,-4.9,94.3*,38.3,95.5*,98.3*,102.6*,94.3*,65.9*
COc1ccc(N2Cc3ccccc3C2=O)cc1,92.8*,87.1*,-82.6,1.5,77.9*,7.2,86.0*,87.0*,98.0*,94.4*,81.6*
CCOC(=O)C1CCN(c2ccc(-c3cccs3)nn2)CC1,95.3*,95.6*,-22.6,1.0,91.0*,40.2,93.7*,93.6*,100.0*,96.2*,90.0*
COc1ccc(N(CC(=O)NCc2ccc3c(c2)OCO3)S(C)(=O)=O)cc1OC,93.8*,-11.6,5.1,-0.4,-5.6,-10.0,2.3,0.1,-2.4,-2.5,-2.5
Fc1ccccc1-c1nc(-c2ccccc2)no1,98.7*,97.9*,10.9,0.0,95.3*,16.4,36.1,97.3*,101.8*,90.2*,28.8
CC(C)N(N=Nc1ccc([N+](=O)[O-])cc1)C(C)C,-4.2,10.7,20.1,-2.4,1.0,4.4,nt,nt,nt,nt,nt
CC(Sc1ccc(Cl)cc1)C(=O)NNC(=O)c1csc(N2CCOCC2)n1 (stereo not given),10.9,-7.3,-11.8,0.4,0.4,8.8,nt,nt,nt,nt,nt
C/C(=N/NC(=O)c1ccccn1)c1ccco1,1.9,66.6*,3.4,2.5,62.5*,40.4,76.3*,67.0*,90.1*,92.2*,70.6*
CCOC(=O)C1(C)/C(=N/Nc2ccc(Cl)cc2)C(=O)C(=O)N1c1ccccc1 (stereo not given),4.8,-0.9,19.3,2.4,5.8,-3.5,nt,nt,nt,nt,nt
COc1ccc(-c2cc(-c3cc(OC)ccc3O)[nH]n2)cc1,45.3,-1.7,-14.5,-4.8,26.1,4.1,nt,nt,nt,nt,nt
CCc1nnc2c3cnn(-c4ccccc4)c3ncn12,-1.4,-3.6,-235.4,-2.9,-7.5,-8.2,nt,nt,nt,nt,nt
